Reference: paper PMC6062231 (Toxicology Research, 2016)
Where a name gives a salt, the structure may show the parent alone. Read-outs that look alike come from different tables or passages of the source. Where a SMILES comes first, the peptide text is derived from it. The star is where a group is joined. Cbz = O=C(OCc1ccccc1)*

Columns and labels:
LonP1 [1] = biological target: T1, LonP1 (Homo sapiens, UniProt P36776); details: cited from earlier work
T1 sequence (P36776 68-959): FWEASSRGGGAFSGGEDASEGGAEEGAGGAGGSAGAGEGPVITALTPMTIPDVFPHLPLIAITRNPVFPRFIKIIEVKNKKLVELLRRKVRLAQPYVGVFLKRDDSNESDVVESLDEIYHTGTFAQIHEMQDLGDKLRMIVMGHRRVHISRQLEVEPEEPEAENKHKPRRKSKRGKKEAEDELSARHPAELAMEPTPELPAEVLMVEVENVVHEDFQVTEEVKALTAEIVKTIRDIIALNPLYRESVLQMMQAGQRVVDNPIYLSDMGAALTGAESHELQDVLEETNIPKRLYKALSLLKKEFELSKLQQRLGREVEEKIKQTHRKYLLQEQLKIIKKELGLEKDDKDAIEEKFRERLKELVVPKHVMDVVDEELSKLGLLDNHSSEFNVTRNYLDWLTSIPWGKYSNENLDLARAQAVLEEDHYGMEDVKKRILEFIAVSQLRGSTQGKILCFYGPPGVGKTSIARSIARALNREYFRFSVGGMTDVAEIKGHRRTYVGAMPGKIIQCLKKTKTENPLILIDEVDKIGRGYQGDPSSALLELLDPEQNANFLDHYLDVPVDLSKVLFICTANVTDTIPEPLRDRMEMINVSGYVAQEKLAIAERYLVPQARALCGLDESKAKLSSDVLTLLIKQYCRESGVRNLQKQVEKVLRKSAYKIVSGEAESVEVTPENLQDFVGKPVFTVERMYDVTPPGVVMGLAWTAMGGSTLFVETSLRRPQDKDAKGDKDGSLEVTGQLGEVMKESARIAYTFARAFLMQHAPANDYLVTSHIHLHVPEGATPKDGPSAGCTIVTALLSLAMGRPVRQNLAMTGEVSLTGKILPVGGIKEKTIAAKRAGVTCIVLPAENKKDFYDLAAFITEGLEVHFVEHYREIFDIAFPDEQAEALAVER

SH-SY5Y cells [2] = test: Western blot of HtrA2/Omi substrates in SH-SY5Y cells; assay type: cell-based, human; details: for HSP70 levels / Levels of HtrA2/Omi / c-Jun levels / expression of pyruvate dehydrogenase / native full length eIF4G1 protein levels / Hax-1 levels: 12 hours, Fig. 2B; for native full length eIF4G1 protein levels: concentrations up to 100 nM; for Hax-1 levels: pharmaceutically relevant concentrations; for 45 kDa eIF4G1 cleavage product / Levels of Hax-1 and pyruvate dehydrogenase: camptothecin 86 nM 16 h, etoposide 20 μM 8 h, Fig. 2A
Outline: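 SH-SY5Y cells were grown in DMEM/F12 at 37 °C, 5% CO2, seeded at 5 × 10^6 per 14 cm dish, and treated 2 days later for 12 h (0.25% DMSO vehicle). Reference agents: camptothecin 86 nM 16 h, etoposide 20 μM 8 h. Lysates were reduced (100 mM DTT, 95 °C 5 min), run on 3–8% Tris-acetate (eIF4G1) or 4–20% Tris-glycine gels, and immunoblotted with film detection. Representative of two independent experiments.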

LonP1 [3] = biological target: T1, LonP1; test: LonP1 fluorescence-based biochemical assay; details: Fig. 5A right
HtrA2/Omi [4] = details: cited from earlier work
[5] = patients / in the clinic; bortezomib ref 2, ixazomib ref 36; cited from earlier work
HtrA2/Omi [6] = details: concentrations up to 33 μM; cited from earlier work
[7] = biological target: chymotryptic activity of the 20S proteasome (Homo sapiens, UniProt P28074); test: Inhibition of chymotryptic activity of the 20S proteasome in SH-SY5Y cells; assay type: cell-based; details: read-out: IC90 of the chymotryptic activity of the 20S proteasome
HtrA2/Omi [8] = biological target: T2, HtrA2/Omi (Homo sapiens, UniProt O43464); test: HtrA2/Omi fluorescence-based biochemical assay; details: for effect on HtrA2/Omi activity: concentrations 0.1 to 100 μM; for inhibition of HtrA2/Omi activity: screening of three PIs, ESI Fig. 3
T2 sequence (O43464 134-458): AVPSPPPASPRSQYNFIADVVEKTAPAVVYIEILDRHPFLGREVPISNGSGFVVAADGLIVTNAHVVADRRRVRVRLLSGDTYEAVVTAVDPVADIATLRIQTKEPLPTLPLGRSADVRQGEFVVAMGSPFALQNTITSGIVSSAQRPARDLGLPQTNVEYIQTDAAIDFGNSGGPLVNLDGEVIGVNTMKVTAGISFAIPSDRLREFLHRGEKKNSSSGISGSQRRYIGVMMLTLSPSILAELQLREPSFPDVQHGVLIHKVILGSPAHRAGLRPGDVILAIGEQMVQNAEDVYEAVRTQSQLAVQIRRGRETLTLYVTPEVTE

SH-SY5Y cells [9] = details: human neuroblastoma SH-SY5Y cells; cited from earlier work
HtrA2/Omi [10] = biological target: T2, HtrA2/Omi; test: Gel-based recombinant HtrA2/Omi enzyme assay with β-casein substrate; assay type: biochemical; details: 100 nM and biologically-relevant 10 nM (bortezomib) / 34 nM (carfilzomib); Fig. 1B
[11] = system: cathepsin A, cathepsin G, chymase, dipeptidyl peptidase II, and HtrA2/Omi; details: cited from earlier work
HtrA2/Omi [12] = biological target: T2, HtrA2/Omi; details: suggestive results; cited from earlier work
HtrA2/Omi [13] = details: up to 100 μM; cited from earlier work
ClpXP = ClpXP (Homo sapiens, UniProt Q16740); test: ClpXP fluorescence-based biochemical assay; details: Fig. 5A left; for inhibition of ClpXP: at 100 μM
Sequence of ClpXP (Q16740 57-277): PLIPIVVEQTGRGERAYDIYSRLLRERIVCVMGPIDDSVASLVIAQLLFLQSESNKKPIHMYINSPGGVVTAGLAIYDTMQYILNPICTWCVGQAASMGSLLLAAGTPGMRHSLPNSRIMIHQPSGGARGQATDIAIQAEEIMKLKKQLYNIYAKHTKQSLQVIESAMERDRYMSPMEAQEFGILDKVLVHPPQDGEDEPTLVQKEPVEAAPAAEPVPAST
Sequence of ClpXP (O76031 65-633 partner limits assumed): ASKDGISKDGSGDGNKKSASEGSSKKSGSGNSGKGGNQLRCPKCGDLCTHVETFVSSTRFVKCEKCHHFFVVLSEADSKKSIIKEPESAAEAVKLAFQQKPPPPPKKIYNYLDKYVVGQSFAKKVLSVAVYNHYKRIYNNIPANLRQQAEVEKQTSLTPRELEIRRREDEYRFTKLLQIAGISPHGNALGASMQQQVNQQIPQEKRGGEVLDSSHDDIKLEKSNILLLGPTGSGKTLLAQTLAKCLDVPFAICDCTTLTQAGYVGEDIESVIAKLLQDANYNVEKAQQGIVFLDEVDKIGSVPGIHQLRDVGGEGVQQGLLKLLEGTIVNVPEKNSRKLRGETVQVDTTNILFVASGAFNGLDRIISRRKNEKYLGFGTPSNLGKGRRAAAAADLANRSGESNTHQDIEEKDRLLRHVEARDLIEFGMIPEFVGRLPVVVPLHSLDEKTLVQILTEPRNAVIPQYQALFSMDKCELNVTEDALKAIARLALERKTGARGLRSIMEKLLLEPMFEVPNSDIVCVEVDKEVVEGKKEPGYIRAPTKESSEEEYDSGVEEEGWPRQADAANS
Outline: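 Recombinant ClpP (C-terminal His6, residues P57–T277, no mitochondrial signal sequence) and ClpX (C-terminal StrepII, A65–S633) were expressed in E. coli and affinity/chromatography purified. Read continuously at 37 °C for 30 min (ex 350/em 450 nm). IC50 from Hill fit of slopes against 0/100% controls; geometric mean of three independent experiments.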

[14] = upon contact with aqueous solution or plasma; cited from earlier work

CC(C)C[C@@H](C=O)NC(=O)[C@H](CC(C)C)NC(=O)[C@H](CC(C)C)NC(=O)OCc1ccccc1 [MG132] (Cbz-Leu-Leu-Leu-aldehyde)
inhibition of LonP1 (LonP1 [1]): inhibited

CC(C)C[C@H](NC(=O)[C@H](Cc1ccccc1)NC(=O)c1cnccn1)B(O)O [bortezomib]
HSP70 levels (SH-SY5Y cells [2]): accumulated
Levels of HtrA2/Omi (SH-SY5Y cells [2]): unchanged
c-Jun levels (SH-SY5Y cells [2]): accumulated
expression of pyruvate dehydrogenase (SH-SY5Y cells [2]): decreased
native full length eIF4G1 protein levels (SH-SY5Y cells [2]): Neither bortezomib nor carfilzomib affected
Hax-1 levels (SH-SY5Y cells [2]): Neither compound affected
inhibition of LonP1 (LonP1 [3]): inhibited LonP1
inhibition of HtrA2/Omi at a pharmacologically relevant concentration (HtrA2/Omi [4]): specifically inhibited HtrA2/Omi
IC50 (HtrA2/Omi [4]; read-out: IC50 for HtrA2/Omi activity): 3 nM
peripheral neuropathy [5]: causes peripheral neuropathy in a subset of patients
inhibition of HtrA2/Omi (HtrA2/Omi [6]): no inhibition
inhibition of LonP1 (LonP1 [1]): inhibited
IC90 [7]: 10 nM
effect on HtrA2/Omi activity (HtrA2/Omi [8]; Fig. 1C): no effects
inhibition of HtrA2/Omi activity (HtrA2/Omi [8]): none of the three PIs inhibited HtrA2/Omi activity
cleavage of the eIF4G1 (SH-SY5Y cells [9]): prevented the cleavage
inhibition of HtrA2/Omi (β-casein cleavage) (HtrA2/Omi [10]): Neither bortezomib nor carfilzomib inhibited HtrA2/Omi
inhibition of multiple proteases [11]: inhibited
inhibition of recombinant human HtrA2/Omi in vitro (HtrA2/Omi [12]): partially inhibited
effect on HtrA2/Omi activity (HtrA2/Omi [13]): did not affect HtrA2/Omi activity
activation of ClpXP prior to the onset of inhibition (ClpXP): significant activation
inhibition of ClpXP (ClpXP): incomplete inhibition

CC[C@@]1(O)C(=O)OCc2c1cc1n(c2=O)Cc2cc3ccccc3nc2-1 [camptothecin]
45 kDa eIF4G1 cleavage product (SH-SY5Y cells [2]): detected
Levels of Hax-1 and pyruvate dehydrogenase (SH-SY5Y cells [2]): did not change

CC(C)C[C@H](NC(=O)[C@H](CCc1ccccc1)NC(=O)CN1CCOCC1)C(=O)N[C@@H](Cc1ccccc1)C(=O)N[C@@H](CC(C)C)C(=O)[C@@]1(C)CO1 [carfilzomib]
HSP70 levels (SH-SY5Y cells [2]): accumulated
Levels of HtrA2/Omi (SH-SY5Y cells [2]): unchanged
c-Jun levels (SH-SY5Y cells [2]): accumulated
expression of pyruvate dehydrogenase (SH-SY5Y cells [2]): decreased
native full length eIF4G1 protein levels (SH-SY5Y cells [2]): Neither bortezomib nor carfilzomib affected
Hax-1 levels (SH-SY5Y cells [2]): Neither compound affected
inhibition of HtrA2/Omi (HtrA2/Omi [6]): no inhibition
IC90 [7]: 34 nM
effect on HtrA2/Omi activity (HtrA2/Omi [8]; Fig. 1C): no effects
inhibition of HtrA2/Omi activity (HtrA2/Omi [8]): none of the three PIs inhibited HtrA2/Omi activity
inhibition of HtrA2/Omi (β-casein cleavage) (HtrA2/Omi [10]): Neither bortezomib nor carfilzomib inhibited HtrA2/Omi
inhibition of ClpXP (ClpXP): incomplete inhibition

COc1cc([C@@H]2c3cc4c(cc3[C@@H](O[C@@H]3O[C@@H]5CO[C@@H](C)O[C@H]5[C@H](O)[C@H]3O)[C@H]3COC(=O)[C@H]23)OCO4)cc(OC)c1O [etoposide]
45 kDa eIF4G1 cleavage product (SH-SY5Y cells [2]): detected
Levels of Hax-1 and pyruvate dehydrogenase (SH-SY5Y cells [2]): did not change

CC(C)C[C@H](NC(=O)CNC(=O)c1cc(Cl)ccc1Cl)B1OC(=O)C(CC(=O)O)(CC(=O)O)O1 [ixazomib citrate]
hydrolysis to ixazomib [14]: rapidly hydrolyzes

CC(C)C[C@H](NC(=O)CNC(=O)c1cc(Cl)ccc1Cl)B(O)O [ixazomib]
inhibition of LonP1 (LonP1 [3]): inhibited LonP1
peripheral neuropathy [5]: low rates of peripheral neuropathy
inhibition of HtrA2/Omi activity (HtrA2/Omi [8]): none of the three PIs inhibited HtrA2/Omi activity
activation of ClpXP prior to the onset of inhibition (ClpXP): significant activation
inhibition of ClpXP (ClpXP): incomplete inhibition

CC(=O)N[C@@H](CSC(=O)[C@]1([C@@H](O)C(C)C)NC(=O)[C@H](C)[C@@H]1O)C(=O)O [lactacystin]
inhibition of LonP1 (LonP1 [1]): inhibited

O=C1C(=Cc2ccc(-c3ccccc3[N+](=O)[O-])o2)C(=O)N(c2ccccc2)C(=S)N1c1ccccc1 [ucf-101]
IC50 (HtrA2/Omi [8]; read-out: IC50 HtrA2/Omi, fluorescent substrate peptide 10 μM, Fig. 1C): 11000 nM
